Source: BindingDB's records for doi:10.1016/j.ejmech.2013.05.047 (Chulalongkorn University, 2013)

Tests used:
[1] = molecular target: T1, Lysosomal alpha-glucosidase (Rattus norvegicus, UniProt Q6P7A9); assay: Inhibition of rat intestine maltase using maltose as substrate incubated for 10 mins prior to substrate addition measured after 40 mins by glucose oxidase colorimetric method
Procedure, shortened: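 Crude intestinal enzyme supernatant (12,000 g, 30 min) preincubated with test compound (1 mg/mL, 10 µL) at 37 C for 10 min. Substrate in 0.1 M phosphate buffer pH 6.9 was then added: maltose 0.58 mM for maltase, sucrose 20 mM for sucrase. Incubated 40 min at 37 C, stopped by heating at 80 C for 15 min. Released glucose measured by the glucose oxidase kit. % inhibition = [(A0 − A1)/A0] × 100.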

[2] = molecular target: T1, Lysosomal alpha-glucosidase; assay: Non-competitive inhibition of rat intestine maltase using maltose as substrate by Lineweaver-Burk plot analysis
Procedure, shortened: (§1)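 Same maltase/sucrase reactions, with activity held at 0.45 (maltase) and 0.09 (sucrase) U/mg protein. Inhibitor 0 to 20.4 mM against substrate 1.0 to 20.0 mM. Vmax and Km obtained from Lineweaver–Burk intercepts and slopes. Ki (EI) from a secondary plot of slope versus inhibitor concentration; Ki′ (ESI) from a secondary plot of intercept versus inhibitor concentration.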

[3] = molecular target: T1, Lysosomal alpha-glucosidase; assay: Competitive inhibition of rat intestine maltase using maltose as substrate by Lineweaver-Burk plot analysis; procedure, shortened: as §1

T1 sequence (Q6P7A9 whole entry): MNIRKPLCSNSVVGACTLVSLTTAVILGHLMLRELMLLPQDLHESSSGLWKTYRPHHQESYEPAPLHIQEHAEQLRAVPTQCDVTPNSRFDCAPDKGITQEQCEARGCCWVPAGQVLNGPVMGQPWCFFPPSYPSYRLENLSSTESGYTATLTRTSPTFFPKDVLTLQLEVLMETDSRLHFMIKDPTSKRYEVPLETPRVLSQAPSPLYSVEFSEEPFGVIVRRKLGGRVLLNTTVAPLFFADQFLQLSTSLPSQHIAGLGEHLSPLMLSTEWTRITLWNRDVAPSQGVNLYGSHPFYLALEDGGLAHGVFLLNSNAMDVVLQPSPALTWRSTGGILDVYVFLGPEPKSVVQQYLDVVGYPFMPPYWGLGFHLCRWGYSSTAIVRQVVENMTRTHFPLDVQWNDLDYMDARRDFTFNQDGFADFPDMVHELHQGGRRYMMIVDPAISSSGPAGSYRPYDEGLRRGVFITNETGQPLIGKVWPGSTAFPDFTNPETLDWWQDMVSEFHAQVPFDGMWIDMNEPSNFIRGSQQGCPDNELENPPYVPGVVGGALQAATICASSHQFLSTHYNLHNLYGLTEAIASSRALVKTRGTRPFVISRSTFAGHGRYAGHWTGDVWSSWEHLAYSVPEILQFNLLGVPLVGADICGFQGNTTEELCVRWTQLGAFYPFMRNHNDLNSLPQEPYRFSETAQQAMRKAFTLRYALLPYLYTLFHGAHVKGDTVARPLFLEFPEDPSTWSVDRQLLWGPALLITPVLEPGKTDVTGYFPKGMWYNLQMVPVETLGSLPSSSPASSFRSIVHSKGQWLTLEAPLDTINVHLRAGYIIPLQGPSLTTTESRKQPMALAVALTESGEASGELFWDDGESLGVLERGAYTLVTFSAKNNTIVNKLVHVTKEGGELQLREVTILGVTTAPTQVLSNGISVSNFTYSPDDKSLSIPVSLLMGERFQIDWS

Structure (SMILES)	IC50 [1] [µM]	Ki [2] [µM]	Ki [3] [µM]
O=C(/C=C/c1ccc(O)c(O)c1)O[C@H]1C[C@@H](O)[C@H](O)[C@@H](O)[C@H]1O	497	–	–
O=C(/C=C/c1ccc(O)c(O)c1)O[C@@H]1C[C@@H](O)[C@H](O)[C@@H](O)[C@H]1O	5.31	64.5	23.8
COc1ccc(/C=C/C(=O)O[C@@H]2C[C@@H](O)[C@H](O)[C@@H](O)[C@H]2O)cc1O	20.8	–	–
O=C(O)/C=C/c1ccc(O)c(O)c1 [3,4-Dihydroxycinnamate, XVII]	34.7	–	–
COc1cc(/C=C/C(=O)O[C@H]2C[C@@H](O)[C@H](O)[C@@H](O)[C@H]2O)ccc1O	21.1	–	–
COc1ccc(/C=C/C(=O)O[C@H]2C[C@@H](O)[C@H](O)[C@@H](O)[C@H]2O)cc1O	367	–	–
COc1cc(/C=C/C(=O)O[C@@H]2C[C@@H](O)[C@H](O)[C@@H](O)[C@H]2O)ccc1O	51.9	–	–
